# Experimental data published in ChEMBL document CHEMBL2390917, “Synthesis and biological evaluation of 2-(5-methyl-4-phenyl-2-oxopyrrolidin-1-yl)-acetamide stereoisomers as novel positive allosteric modulators of sigma-1 receptor” (Bioorg Med Chem, 2013).
# Counter-ions that a name gives are not always drawn. Active and inactive are the calls of the source. The rule behind the calls is not given here. Residues, ends and D or L forms follow the SMILES beside them.
# What was measured:
# [1] = Binding affinity to L-type calcium channel verapamil binding site (unknown origin) by radioligand displacement assay; set-up: species or system Homo sapiens
# [2] = Binding affinity to GABA-gated chloride channel (unknown origin) by radioligand displacement assay; set-up: species or system Homo sapiens
# [3] = target: Sigma non-opioid intracellular receptor 1 (Homo sapiens, UniProt Q99720)
# [4] = Binding affinity to peripheral-type BZD receptor (unknown origin) by radioligand displacement assay; set-up: species or system Homo sapiens
# [5] = target: 5-hydroxytryptamine receptor 2C (Homo sapiens, UniProt P28335); assay: Binding affinity to human 5-HT2C receptor by radioligand displacement assay
# [6] = target: Sigma non-opioid intracellular receptor 1 (Rattus norvegicus) (UniProt Q9R0C9); assay: Positive allosteric modulation of Wistar rat sigma 1 receptor assessed as increase in electrically-stimulated vas deferens contraction at 10 uM after 10 mins
# In short: (§1)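 Isolated rat vas deferens, proximal ~15 mm segments, in K-H buffer at 32 °C gassed […], with 1.0 g passive tension and a 60 min adaptation. Field-stimulated at 0.1 Hz, 1 ms, 50 V. Cumulative PRE-084 (1–100 µM) was given, then washout and a 30 min rest. Test compound 10 µM was added for 10 min before cumulative PRE-084. Response is % increase over baseline amplitude; n=6, mean ± SEM, paired t-test.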
# [7] = target: Sigma non-opioid intracellular receptor 1 (Rattus norvegicus) (UniProt Q9R0C9); assay: Positive allosteric modulation of Wistar rat sigma 1 receptor assessed as potentiation of PRE-084 effect on electrically-stimulated vas deferens contraction at 10 uM preincubated for 10 mins followed by PRE-084 addition; in short: as §1
# [8] = Binding affinity to P2Y receptor (unknown origin) by radioligand displacement assay; set-up: species or system Homo sapiens
# [9] = Binding affinity to P2X receptor (unknown origin) by radioligand displacement assay; set-up: species or system Homo sapiens
# [10] = Binding affinity to sodium channel site 2 (unknown origin) by radioligand displacement assay; set-up: species or system Homo sapiens
# [11] = target: Muscarinic acetylcholine receptor M5 (Homo sapiens, UniProt P08912); assay: Binding affinity to human muscarinic M5 receptor by radioligand displacement assay
# [12] = Binding affinity to PCP receptor (unknown origin) by radioligand displacement assay; set-up: species or system Homo sapiens
# [13] = target: 5-hydroxytryptamine receptor 2B (Homo sapiens, UniProt P41595); assay: Binding affinity to human 5-HT2B receptor by radioligand displacement assay
# [14] = target: Alpha-2A adrenergic receptor (Homo sapiens, UniProt P08913); assay: Binding affinity to human adrenergic alpha2 receptor by radioligand displacement assay
# [15] = target: Adrenergic receptor alpha-1 (Homo sapiens, UniProt P35348+P25100+P35368); assay: Binding affinity to human adrenergic alpha1 receptor by radioligand displacement assay
# [16] = target: Type-2 angiotensin II receptor (Homo sapiens, UniProt P50052); assay: Binding affinity to human angiotensin AT2 receptor by radioligand displacement assay
# Chain of Type-2 angiotensin II receptor (P50052 whole entry): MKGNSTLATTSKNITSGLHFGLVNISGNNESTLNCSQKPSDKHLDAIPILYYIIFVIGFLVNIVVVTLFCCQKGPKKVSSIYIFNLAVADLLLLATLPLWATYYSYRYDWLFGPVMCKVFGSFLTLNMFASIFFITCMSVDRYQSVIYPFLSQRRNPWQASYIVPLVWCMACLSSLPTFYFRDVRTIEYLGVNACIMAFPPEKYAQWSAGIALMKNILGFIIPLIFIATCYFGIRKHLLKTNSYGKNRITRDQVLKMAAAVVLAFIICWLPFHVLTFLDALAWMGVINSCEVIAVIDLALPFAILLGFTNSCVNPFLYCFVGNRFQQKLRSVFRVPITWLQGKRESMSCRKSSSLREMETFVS
# Chain of Sigma non-opioid intracellular receptor 1 (Rattus norvegicus) (Q9R0C9 whole entry): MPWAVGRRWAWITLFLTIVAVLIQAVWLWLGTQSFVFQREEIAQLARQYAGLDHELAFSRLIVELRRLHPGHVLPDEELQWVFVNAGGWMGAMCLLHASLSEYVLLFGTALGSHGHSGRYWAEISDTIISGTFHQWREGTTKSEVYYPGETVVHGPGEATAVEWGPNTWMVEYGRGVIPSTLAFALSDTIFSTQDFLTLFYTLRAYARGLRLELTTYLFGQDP
# Chain of 5-hydroxytryptamine receptor 2B (P41595 whole entry): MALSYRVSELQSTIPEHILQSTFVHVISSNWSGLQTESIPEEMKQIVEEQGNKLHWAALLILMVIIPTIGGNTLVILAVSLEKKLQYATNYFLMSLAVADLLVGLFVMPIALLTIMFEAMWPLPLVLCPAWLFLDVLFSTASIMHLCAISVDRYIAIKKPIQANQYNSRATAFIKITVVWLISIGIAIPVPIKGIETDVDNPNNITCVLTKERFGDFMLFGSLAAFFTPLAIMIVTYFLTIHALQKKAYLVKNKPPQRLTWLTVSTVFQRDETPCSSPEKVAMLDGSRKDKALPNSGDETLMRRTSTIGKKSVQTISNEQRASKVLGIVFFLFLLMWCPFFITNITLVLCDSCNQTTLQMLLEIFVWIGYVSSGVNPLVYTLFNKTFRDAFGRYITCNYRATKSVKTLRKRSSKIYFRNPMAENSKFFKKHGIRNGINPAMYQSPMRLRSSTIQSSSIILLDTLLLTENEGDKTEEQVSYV
# Chain of 5-hydroxytryptamine receptor 2C (P28335 whole entry): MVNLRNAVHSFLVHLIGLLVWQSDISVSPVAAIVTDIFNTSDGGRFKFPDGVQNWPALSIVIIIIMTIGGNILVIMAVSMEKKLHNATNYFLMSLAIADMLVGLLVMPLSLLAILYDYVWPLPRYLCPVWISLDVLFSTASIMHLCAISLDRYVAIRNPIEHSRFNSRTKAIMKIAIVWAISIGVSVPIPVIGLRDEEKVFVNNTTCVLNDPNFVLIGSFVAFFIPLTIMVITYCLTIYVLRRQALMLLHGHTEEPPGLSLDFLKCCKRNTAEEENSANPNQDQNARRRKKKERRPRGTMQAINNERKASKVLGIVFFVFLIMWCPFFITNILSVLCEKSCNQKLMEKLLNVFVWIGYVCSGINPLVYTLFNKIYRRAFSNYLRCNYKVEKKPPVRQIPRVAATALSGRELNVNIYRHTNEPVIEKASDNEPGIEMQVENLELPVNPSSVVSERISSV
# Chain of Muscarinic acetylcholine receptor M5 (P08912 whole entry): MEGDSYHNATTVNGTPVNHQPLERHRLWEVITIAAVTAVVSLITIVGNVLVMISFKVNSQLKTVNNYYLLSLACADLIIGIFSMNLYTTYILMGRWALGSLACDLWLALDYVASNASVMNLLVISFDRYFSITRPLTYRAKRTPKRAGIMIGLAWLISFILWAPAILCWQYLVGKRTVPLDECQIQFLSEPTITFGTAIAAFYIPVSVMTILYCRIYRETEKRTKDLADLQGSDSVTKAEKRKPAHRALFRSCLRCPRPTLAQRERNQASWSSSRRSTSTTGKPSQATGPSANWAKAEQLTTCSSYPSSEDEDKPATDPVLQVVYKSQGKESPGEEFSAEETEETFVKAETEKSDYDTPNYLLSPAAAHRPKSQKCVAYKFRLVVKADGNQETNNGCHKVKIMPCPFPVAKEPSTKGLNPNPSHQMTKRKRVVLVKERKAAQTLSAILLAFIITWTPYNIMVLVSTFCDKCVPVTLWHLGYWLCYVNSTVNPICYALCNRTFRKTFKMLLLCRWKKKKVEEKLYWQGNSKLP
# Chain of Sigma non-opioid intracellular receptor 1 (Q99720 whole entry): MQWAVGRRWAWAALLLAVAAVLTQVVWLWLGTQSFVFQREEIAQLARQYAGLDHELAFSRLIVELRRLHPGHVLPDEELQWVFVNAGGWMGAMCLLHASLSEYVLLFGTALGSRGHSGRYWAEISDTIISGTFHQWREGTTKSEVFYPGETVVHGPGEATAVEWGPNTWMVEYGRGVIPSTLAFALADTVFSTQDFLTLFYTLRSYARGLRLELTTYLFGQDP
# Chain of Alpha-2A adrenergic receptor (P08913 whole entry): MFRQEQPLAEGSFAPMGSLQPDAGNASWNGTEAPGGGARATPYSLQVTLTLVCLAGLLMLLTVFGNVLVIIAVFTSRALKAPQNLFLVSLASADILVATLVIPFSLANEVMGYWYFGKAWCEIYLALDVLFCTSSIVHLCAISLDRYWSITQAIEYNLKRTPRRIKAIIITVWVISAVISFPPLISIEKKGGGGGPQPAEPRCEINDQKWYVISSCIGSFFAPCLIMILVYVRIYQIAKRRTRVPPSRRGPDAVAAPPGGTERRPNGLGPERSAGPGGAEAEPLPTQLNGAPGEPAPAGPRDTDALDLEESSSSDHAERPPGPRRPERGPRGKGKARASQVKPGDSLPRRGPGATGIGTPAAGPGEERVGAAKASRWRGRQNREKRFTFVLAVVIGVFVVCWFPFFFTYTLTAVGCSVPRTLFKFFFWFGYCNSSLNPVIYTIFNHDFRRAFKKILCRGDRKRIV
structure (smiles),measurement,setting,value
COc1ccc(CCN(C)CCCC(C#N)(c2cc(OC)c(OC)c(OC)c2)C(C)C)cc1OC (stereo not given) [GALLOPAMIL],IC50,[1],20 nM
C=C(C)[C@@H]1[C@H]2OC(=O)[C@@H]1[C@]1(O)C[C@H]3O[C@]34C(=O)O[C@H]2[C@]14C [PICROTOXININ],IC50,[2],250 nM
COc1cc2c(cc1OC)C(=O)C(CC1CCN(Cc3ccccc3)CC1)C2 (stereo not given) [DONEPEZIL],Ki,[3],14.6 nM
CCC(C)N(C)C(=O)c1cc2ccccc2c(-c2ccccc2Cl)n1 (stereo not given) [PK-11195],IC50,[4],1.1 nM
"COc1cc(OC)c(C(=O)CCCCN2CCC3(CC2)NC(=O)NC3=O)cc1NS(=O)(=O)c1ccc(C(F)(F)F)cc1 [RS-102,221]",IC50,[5],5.5 nM
C[C@@H]1[C@H](c2ccccc2)CC(=O)N1CC(N)=O,Activity,[6],inactive
same,Activity,[7],Active
Nc1ncnc2c1ncn2[C@H]1C[C@H](O)[C@@H](COP(O)(=S)OP(=O)(O)OP(=O)(O)O)O1 (stereo not given in full),IC50,[8],25 nM
Nc1ncnc2c1ncn2[C@@H]1O[C@H](COP(=O)(O)CP(=O)(O)OP(=O)(O)O)[C@@H](O)[C@H]1O [DIPHOSPHOMETHYLPHOSPHONIC ACID ADENOSYL ESTER],IC50,[9],3.5 nM
COc1ccc(C(=O)O[C@H]2CC[C@@]3(C)[C@@H]4CC[C@H]5[C@]6(O)C[C@H](O)[C@@]7(O)[C@@H](CN8C[C@@H](C)CC[C@H]8[C@@]7(C)O)[C@]6(O)C[C@@]53O[C@]24O)cc1OC [VERATRIDINE],IC50,[10],7.7 µM
C[N+]1(C)CCC(OC(=O)C(c2ccccc2)c2ccccc2)CC1 [4-DAMP],IC50,[11],0.8 nM
C[C@H]1[C@H](c2ccccc2)CC(=O)N1CC(N)=O,Activity,[6],inactive
same,Activity,[7],Active
C[C@]12N[C@H](Cc3ccccc31)c1ccccc12 [DIZOCILPINE MALEATE],IC50,[12],6 nM
COc1cc(CC(C)N)c(OC)cc1I (stereo not given),IC50,[13],3.2 nM
Cc1ccc(OCC(O)C(C)NC(C)C)c2c1CCC2 (stereo not given) [ZENIDOLOL],IC50,[14],0.5 nM
CC(C)NCC(O)COc1ccc(CC(N)=O)cc1 (stereo not given) [ATENOLOL],IC50,[15],230 nM
C[C@@H]1[C@@H](c2ccccc2)CC(=O)N1CC(N)=O,Activity,[6],inactive
same,Activity,[7],Active
CC(C)[C@H](NC(=O)[C@H](CCCNC(=N)N)NC(=O)[C@@H](N)CC(=O)O)C(=O)N[C@@H](Cc1ccc(O)cc1)C(=O)N[C@H](C(=O)N[C@@H](Cc1cnc[nH]1)C(=O)N1CCC[C@H]1C(=O)N[C@@H](C)C(=O)O)C(C)C [ANGIOTENSIN] (H-DRVYVHPA-OH),IC50,[16],0.13 nM
